In series [1] the test system is Mus musculus. The series can be described thus: Antiobesity activity in DIO mouse assessed as decrease in [cPP(1 to 7),NPY(19 to 23),Ala(31),Alb(32),Gln(34)]-induced food intake at 12.5 mg/kg, po administered 1 hr prior to [cPP(1 to 7),NPY(19 to 23),Ala(31),Alb(32),Gln(34)]-induction measured at 4 hrs relative to vehicle-treated control. The series is classed as functional. On the set-up: scale not given: the % may be the effect or the level left. Put shortly: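 Diet-induced obese mice dosed orally at 12.5 mg/kg 1 h before icv injection of a Y5-selective agonist (0.1 nmol). Cumulative food intake recorded over the following 4 h.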

In series [2] the test system is Mus musculus. The series can be described thus: Antiobesity activity in DIO mouse assessed as decrease in [cPP(1 to 7),NPY(19 to 23),Ala(31),Alb(32),Gln(34)]-induced food intake at 12.5 mg/kg, po administered 1 hr prior to [cPP(1 to 7),NPY(19 to 23),Ala(31),Alb(32),Gln(34)]-induction measured at 2 hrs relative to vehicle-treated control. The series is classed as functional. Set-up: scale not given: the % may be the effect or the level left.

Series [3] in a line: Metabolic stability in rat liver microsomes assessed as compound remaining after 30 mins. The series is classed as ADME, Microsome. The note with it: read-out: Stability. Put shortly: (§1)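 Human or rat liver microsomes incubated with compound for 30 min. Result given as percent of parent compound remaining.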
(Liver microsomes are a subcellular fraction often used to study metabolism.)

The target in series [4] is T1, Cytochrome P450 1A2 (Homo sapiens, UniProt P05177).
T1 sequence (P05177 whole entry): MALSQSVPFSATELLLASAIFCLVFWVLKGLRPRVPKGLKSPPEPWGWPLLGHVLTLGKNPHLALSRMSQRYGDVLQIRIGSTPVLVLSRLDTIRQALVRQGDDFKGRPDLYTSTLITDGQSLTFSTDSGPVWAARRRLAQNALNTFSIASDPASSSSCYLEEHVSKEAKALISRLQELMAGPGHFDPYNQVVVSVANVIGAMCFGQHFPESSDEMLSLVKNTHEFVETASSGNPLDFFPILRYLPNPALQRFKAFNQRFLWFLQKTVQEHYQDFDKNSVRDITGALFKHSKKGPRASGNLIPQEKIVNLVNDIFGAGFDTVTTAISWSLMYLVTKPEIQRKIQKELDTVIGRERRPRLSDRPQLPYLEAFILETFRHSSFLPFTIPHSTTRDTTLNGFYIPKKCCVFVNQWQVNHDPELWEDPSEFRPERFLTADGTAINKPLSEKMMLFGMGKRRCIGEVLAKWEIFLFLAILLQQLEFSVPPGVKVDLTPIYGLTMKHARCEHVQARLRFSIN
The series can be described thus: Inhibition of CYP1A2. The series is classed as ADME.

Series [5] can be described thus: Metabolic stability in human liver microsomes assessed as compound remaining after 30 mins. Conditions: read-out: Stability. In kind it is ADME, Microsome. Put shortly: as §1
A short description of series [6]: Kinetic solubility of the compound in 1%DMSO at pH 6.8. In kind it is physicochemical. The note with it: read-out: Kinetic_solubility. The method, boiled down:
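Kinetic solubility measured at pH 6.8 from a 1% DMSO solution.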

Series [7] concerns the target T2, Neuropeptide Y receptor type 5 (Mus musculus, UniProt O70342).
T2 sequence (O70342 whole entry): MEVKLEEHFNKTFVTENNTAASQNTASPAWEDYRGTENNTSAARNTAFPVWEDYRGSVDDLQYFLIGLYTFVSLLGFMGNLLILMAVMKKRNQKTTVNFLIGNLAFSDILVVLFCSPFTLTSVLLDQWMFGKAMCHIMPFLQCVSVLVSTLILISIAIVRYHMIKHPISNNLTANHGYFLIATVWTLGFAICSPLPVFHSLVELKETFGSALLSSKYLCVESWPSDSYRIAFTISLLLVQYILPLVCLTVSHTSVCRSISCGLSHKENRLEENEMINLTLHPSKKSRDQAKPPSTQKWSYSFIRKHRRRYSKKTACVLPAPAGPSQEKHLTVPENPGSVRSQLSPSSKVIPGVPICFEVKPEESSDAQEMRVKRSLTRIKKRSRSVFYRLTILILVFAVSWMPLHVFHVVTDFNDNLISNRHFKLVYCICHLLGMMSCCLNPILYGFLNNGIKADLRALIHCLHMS
The experiment in a line: Displacement of [125I]PYY from mouse NPY Y5 receptor. Put shortly: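 Competition binding at mouse NPY Y5 receptors with 125I-PYY as ligand. IC50 is the concentration giving 50% inhibition of total specific binding, taken as the mean of two or more independent assays.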

The target of series [8] is Cytochrome P450 2D6 (Homo sapiens, UniProt P10635). The series can be described thus: Inhibition of CYP2D6. The series is classed as ADME.
In series [9] the target is Cytochrome P450 2C9 (Homo sapiens, UniProt P11712). The series can be described thus: Inhibition of CYP2C9. In kind it is ADME.
Series [10] has as its target Cytochrome P450 2C19 (Homo sapiens, UniProt P33261). The experiment in a line: Inhibition of CYP2C19. The series is classed as ADME.
Series [11] has as its target Cytochrome P450 3A4 (Homo sapiens, UniProt P08684). The series can be described thus: Inhibition of CYP3A4. The series is classed as ADME.

3 compounds from ChEMBL document CHEMBL2157871, “Identification of a novel and orally available benzimidazole derivative as an NPY Y5 receptor antagonist with in vivo efficacy” (Bioorg Med Chem Lett, 2012) can be followed below.

Values after ≈ are worked out from the molar mass of the structure shown.

Cytochrome P450 3A4, sequence (P08684 whole entry): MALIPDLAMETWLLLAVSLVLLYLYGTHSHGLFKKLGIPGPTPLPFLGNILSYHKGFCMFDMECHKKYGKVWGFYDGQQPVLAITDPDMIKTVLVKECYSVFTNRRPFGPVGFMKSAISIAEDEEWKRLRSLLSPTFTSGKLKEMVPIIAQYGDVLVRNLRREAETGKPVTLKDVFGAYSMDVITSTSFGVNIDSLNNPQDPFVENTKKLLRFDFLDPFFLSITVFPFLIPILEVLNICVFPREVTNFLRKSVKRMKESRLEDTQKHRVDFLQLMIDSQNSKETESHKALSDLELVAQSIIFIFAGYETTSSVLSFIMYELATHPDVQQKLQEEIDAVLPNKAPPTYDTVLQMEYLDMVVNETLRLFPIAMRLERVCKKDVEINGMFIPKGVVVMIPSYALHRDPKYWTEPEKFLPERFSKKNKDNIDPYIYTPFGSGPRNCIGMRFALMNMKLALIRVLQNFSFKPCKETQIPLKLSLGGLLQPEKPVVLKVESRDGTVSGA
Cytochrome P450 2C19, sequence (P33261 whole entry): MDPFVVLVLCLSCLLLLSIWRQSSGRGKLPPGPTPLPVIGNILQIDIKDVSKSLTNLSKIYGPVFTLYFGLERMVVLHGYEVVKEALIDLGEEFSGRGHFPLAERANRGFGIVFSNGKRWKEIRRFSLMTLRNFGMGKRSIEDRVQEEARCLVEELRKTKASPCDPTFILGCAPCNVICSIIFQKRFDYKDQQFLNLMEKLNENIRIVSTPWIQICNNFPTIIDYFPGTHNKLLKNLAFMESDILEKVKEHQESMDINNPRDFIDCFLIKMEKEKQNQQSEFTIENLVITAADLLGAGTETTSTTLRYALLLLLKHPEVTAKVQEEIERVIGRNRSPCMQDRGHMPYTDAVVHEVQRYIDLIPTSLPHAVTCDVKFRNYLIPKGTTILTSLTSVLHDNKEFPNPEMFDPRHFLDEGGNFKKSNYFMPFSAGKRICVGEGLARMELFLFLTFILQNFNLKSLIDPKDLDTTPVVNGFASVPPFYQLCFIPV
Cytochrome P450 2C9, sequence (P11712 whole entry): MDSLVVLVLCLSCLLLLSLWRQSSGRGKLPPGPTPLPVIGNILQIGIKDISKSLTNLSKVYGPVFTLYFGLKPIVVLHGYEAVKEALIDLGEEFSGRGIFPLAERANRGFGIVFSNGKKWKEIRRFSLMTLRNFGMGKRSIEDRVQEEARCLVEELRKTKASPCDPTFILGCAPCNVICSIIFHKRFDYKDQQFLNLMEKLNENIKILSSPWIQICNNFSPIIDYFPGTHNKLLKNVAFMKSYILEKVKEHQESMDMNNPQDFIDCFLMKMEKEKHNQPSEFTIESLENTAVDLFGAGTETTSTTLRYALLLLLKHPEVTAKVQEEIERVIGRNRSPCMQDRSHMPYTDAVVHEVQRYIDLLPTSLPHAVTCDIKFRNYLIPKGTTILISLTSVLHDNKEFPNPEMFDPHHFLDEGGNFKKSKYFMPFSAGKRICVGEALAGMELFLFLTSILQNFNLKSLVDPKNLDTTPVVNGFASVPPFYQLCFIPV
Cytochrome P450 2D6, sequence (P10635 whole entry): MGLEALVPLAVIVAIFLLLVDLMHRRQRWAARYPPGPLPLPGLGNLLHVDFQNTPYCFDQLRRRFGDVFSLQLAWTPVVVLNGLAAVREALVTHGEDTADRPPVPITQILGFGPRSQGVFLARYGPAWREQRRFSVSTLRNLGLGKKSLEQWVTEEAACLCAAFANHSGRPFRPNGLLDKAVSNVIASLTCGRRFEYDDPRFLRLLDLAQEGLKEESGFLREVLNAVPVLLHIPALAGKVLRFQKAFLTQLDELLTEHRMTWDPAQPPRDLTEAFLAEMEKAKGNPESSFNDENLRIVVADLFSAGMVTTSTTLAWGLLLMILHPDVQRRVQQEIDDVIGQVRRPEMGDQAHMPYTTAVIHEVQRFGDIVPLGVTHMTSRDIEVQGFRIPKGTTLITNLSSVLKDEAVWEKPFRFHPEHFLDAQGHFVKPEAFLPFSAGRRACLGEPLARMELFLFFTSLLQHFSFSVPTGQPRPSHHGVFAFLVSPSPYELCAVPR

In the case of `CCS(=O)(=O)c1ccc2[nH]c(N3CCO[C@H](c4ccccc4)C3)nc2c1`, the Activity was found to be 71% in [1] and 67.2% in [2].

Consider `CCS(=O)(=O)c1ccc2nc(N3CCOC(c4ccccc4)C3)[nH]c2c1` (configuration not stated), for which the Activity in series [1] is on record as 42.7%; in series [2], 56%. The remaining at 0.5 h in [3] stood at 76.1%; in [5] it was 89%. In addition, the INH in series [4], in [8], in [9], in series [10] and in [11] was greater than 20 µM throughout. Further, the solubility kinetic in [6] is greater than 50 µM. The same compound displayed an IC50 in series [7] of 0.43 nM.

Turning to `CCS(=O)(=O)c1ccc2[nH]c(N3CCOC(c4ccc(Cl)cc4)C3)nc2c1` (configuration not stated), the values for the remaining at 0.5 h in series [3] and in [5] were 87.2% and 94.6%, respectively. Further, the INH in series [4] was 9.2 µM; in series [8], 18 µM; in [9], greater than 20 µM; in series [10], 9.1 µM; in [11], 13 µM. Further, in series [6], the solubility kinetic was 38.1 µM (≈ 15.5 µg/mL). Moreover, the IC50 in [7] came to 0.85 nM.

The IC50 is the concentration needed to halve the response being measured.
